# Source: PubChem BioAssay (several laboratories)
# Compounds with a hit are over-represented: about 2.2% of the library has one in this group of screens.
# MEX-5 binding: C. elegans MEX-5 TCR-2 RNA binding activity; Q9XUB2; activity score (negative = inhibition of binding), % at 10 µM; MEX-5/FITC-TCR2 RNA binding, fluorescence polarization; hits give low values; 300,000 compounds, 0.38% hits;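 active = inhibition past about -25% in most replicates, and total fluorescence under double the plate's negative control median, limit read from the data; inconclusive = replicates evenly split on the limit, or fluorescence at least double controls; inactive = too little inhibition in most replicates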;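 note: 0% = DMSO and -100% = 5 µM competing unlabeled TCR2 RNA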
# VIM-2 inh: inhibitors of Pseudomonas aeruginosa VIM-2 metallo-beta-lactamase. purified VIM-2, nitrocefin hydrolysis, epi-absorbance fluorescence. inhibition, % at 5.6 µM. 290,000 compounds, 0.89% hits. AID 1527;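 active = inhibition above the mean of all tested compounds plus 3 SD, cutoff set per screening run, cut at about 7.5% in these data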;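 note: red hydrolysis product quenches plate fluorescence so inhibitors raise well fluorescence; 0% = enzyme with DMSO and 100% = DMSO without enzyme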
# GLD-1 RNA inh: GLD-1-TGE RNA interaction inhibition (C. elegans). AID 2280. inhibition, % at 5.96 µM. 320,000 compounds, 0.44% hits. purified GLD-1 + fluorescein TGE RNA, fluorescence polarization;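 active = percent inhibition above a per-plate cutoff, the plate mean of test compounds plus 3 SD, cut at about 30% in these data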;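 note: 0% = DMSO wells with GLD-1 and probe and 100% = wells lacking GLD-1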
# IMP-1 inh: blocks Pseudomonas aeruginosa IMP-1 metallo-beta-lactamase; purified IMP-1, nitrocefin hydrolysis, epi-absorbance fluorescence; inhibition, % at 5.6 µM; 290,000 compounds, 0.45% hits;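 active = inhibition above the mean plus 3 SD of all compounds in the same screening run, cut at about 4.5% in these data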;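 note: 0% = IMP-1 with DMSO and 100% = DMSO wells lacking enzyme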
#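 System: Purified recombinant IMP-1 metallo-beta-lactamase enzyme | Measured by: Fluorescence quenching readout, ex 480/em 530 nm | Replication: Singlicate | Incubation: 15 min preincubation plus 25 min reaction at 25 °C | Evaluation: Percent inhibition from optical density relative to buffer-blank wells | Benchmarks: DMSO with and without IMP-1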
# EBV gp42 inh: blocks Epstein-Barr virus glycoprotein 42 binding | AID 1085 | 220,000 compounds, 0.42% hits | Fluorescence polarization binding assay, mP read-out | inhibition, % (tested at 21.74 µM) | Q1HVG2; in the data active = inhibition above about 50%
# Target sequence (Q1HVG2 whole entry, looked up): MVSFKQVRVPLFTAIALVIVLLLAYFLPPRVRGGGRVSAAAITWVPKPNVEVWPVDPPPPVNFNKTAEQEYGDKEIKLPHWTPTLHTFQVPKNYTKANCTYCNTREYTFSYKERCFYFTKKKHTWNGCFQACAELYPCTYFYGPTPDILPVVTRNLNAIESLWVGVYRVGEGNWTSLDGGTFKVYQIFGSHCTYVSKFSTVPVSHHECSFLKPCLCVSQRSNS
# Bcl-xL primary: blocks human Bcl-xL binding to Bim BH3 peptide; Q07817; GST-Bcl-xL / FITC-Bim BH3 peptide fluorescence polarization; inhibition, % at 10.9 µM; 320,000 compounds, 0.7% hits;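 active = inhibition above the mean of all tested compounds plus 3 SD, cutoff set per campaign, cut at about 30% in these data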;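 note: 0% = DMSO wells and 100% = unlabeled Bim-BH3 peptide competitor; inhibitors lower millipolarization by displacing the labeled peptide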
# Target sequence (Q07817 whole entry, looked up): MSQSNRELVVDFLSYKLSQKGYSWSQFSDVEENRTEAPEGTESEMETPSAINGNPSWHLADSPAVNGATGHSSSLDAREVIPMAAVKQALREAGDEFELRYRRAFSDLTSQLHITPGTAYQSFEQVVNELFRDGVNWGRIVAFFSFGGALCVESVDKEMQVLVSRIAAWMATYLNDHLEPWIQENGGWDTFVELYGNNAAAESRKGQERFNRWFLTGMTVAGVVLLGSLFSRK
# VIM-2 confirm: VIM-2 inhibition, confirmation assay; shares compounds with IMP-1 inh; purified VIM-2 enzyme, nitrocefin absorbance; inhibition, % at 5.6 µM; 200 compounds, 73% hits; AID 1860; in the data active = inhibition above about 8%;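 note: 0% = enzyme with vehicle and 100% = no enzyme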
# TEM-1 inh 2: blocks E. coli TEM-1 beta-lactamase, VIM-2 IMP-1 counter-screen. shares compounds with IMP-1 inh. nitrocefin absorbance inhibition. inhibition, % at 5.6 µM. 200 compounds, 50% hits; in the data active = inhibition above about 0.66%
# IMP-1 confirm: confirmation of P. aeruginosa IMP-1 metallo-beta-lactamase inhibitors | AID 2189 | shares compounds with IMP-1 inh | purified IMP-1 enzyme, absorbance substrate hydrolysis | inhibition, % at 5.6 µM | 200 compounds, 60% hits; in the data active = inhibition above about 4.9%;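 note: 0% = enzyme with vehicle and 100% = vehicle without enzyme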
# GLD-1 TGE cf: GLD-1 TGE RNA interaction inhibition, confirmation; shares compounds with GLD-1 RNA inh; GLD-1/FL-TGE RNA fluorescence polarization, biochemical; inhibition, % at 5.96 µM; 550 compounds, 10% hits; AID 2459;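 active = average inhibition across triplicates above the hit cutoff set in the primary screen, cut at about 32% in these data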;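 note: 0% = GLD-1 with RNA probe and DMSO and 100% = wells lacking GLD-1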
# Numbers without * were called inactive; ? = inconclusive; / = not tested or not shown; + = active, no number.
SMILES,MEX-5 binding,VIM-2 inh,GLD-1 RNA inh,IMP-1 inh,EBV gp42 inh,Bcl-xL primary,VIM-2 confirm,TEM-1 inh 2,IMP-1 confirm,GLD-1 TGE cf
Cc1cc2cc(OCC(=O)O)ccc2n1C,-1,-6,39*,-3,-9,22,/,/,/,5
CCCCn1c(=O)[nH]c2nc3cc(N)ccc3nc2c1=O,/,19*,+,17*,174*,+,22*,31*,18*,/
Cc1ccccc1OC(=O)C1C(c2ccccc2)C(C(=O)O)C1c1ccccc1 (stereo not drawn),2,-1,39*,1,-7,-2,/,/,/,3
N#CC(C#N)=C1C=C2C=C(N3CCCCC3)CCC2CC1 (stereo not drawn),/,48*,29,58*,-102,35*,62*,87*,58*,/
O=c1cc(C(F)(F)F)[nH]c2c(OC(F)(F)F)cccc12,0,-1,8,-1,-15,2,/,/,/,/
CC(C)Sc1nc(N2CCOCC2)c2c(c1C#N)CC(C)(C)N(C)C2,-1,0,39*,0,-11,50*,/,/,/,2
O=S(=O)(c1ccccc1)N1CCNCC1,-1,/,1,/,/,3,/,/,/,/
Cc1ccc(C2C=C(c3ccccc3)Nc3ncnn32)cc1 (stereo not drawn),2,/,33*,/,/,24,/,/,/,1
CCn1c(-c2cccnc2)n[nH]c1=S,0,-4,1,-2,-32,-2,/,/,/,/
CCCCC1CCC(C(=O)N(CCOC)c2c(N)n(CCCC)c(=O)[nH]c2=O)CC1 (stereo not drawn),-4,/,-1,/,/,2,/,/,/,/
CCCCNS(=O)(=O)c1cc(-c2nn(C)c(=O)c3ccccc23)ccc1C,0,-1,-5,-2,/,2,/,/,/,/
CCN(CC)c1ccc2cc(C=O)c(=O)oc2c1,?,15*,-124,15*,-155,-43,16*,15*,12*,/
CSc1c(C#N)c(N)nc2sc(C(=O)c3ccccc3)c(N)c12,?,-1,33*,-3,12,51*,/,/,/,21
Oc1sc(C=Nc2ccccc2)c2ccccc12,-11,17*,-101,15*,-8,2,23*,0,4,/
Cc1noc(C)c1S(=O)(=O)Nc1ccc2c(c1)C(=O)N([C@H](C)CO)C[C@H](C)[C@@H](CN(C)Cc1ccc(C(=O)O)cc1)O2,/,/,4,/,/,/,/,/,/,/
CSc1ccc(CN(C)CC(=O)NC(C)c2ccccc2)cc1 (stereo not drawn),1,1,54*,-2,-24,-1,/,/,/,-2
Cc1cccn2c(=O)c3cc(C#N)c(=NC(=O)c4cccs4)n(CCCOC(C)C)c3nc12,-45*,1,57*,-1,-4,71*,/,/,/,28
Cn1c(=O)c(NCCO)c2c3c(cccc31)C(=O)c1ccccc1-2,/,90*,81*,96*,-98,114*,108*,158*,95*,/
N=C1/C(=C\c2coc3ccccc3c2=O)C(=O)N=C2SC=CN12,?,9.3*,51*,8.6*,47,55*,16*,3.6*,12*,/
CCN(Cc1ccccc1)S(=O)(=O)c1c(C)[nH]c(C)c1C(=O)N1CCCC1,2,2,1,0,/,0,/,/,/,/
C(=N\Nc1ncnc2sc3c(c12)CCC3)/c1cccs1,-8,2,2,-1,-18,-4,/,/,/,/
CC(C)(C)CC(C)(C)NCC(=O)Nc1c2c(nc3ccccc13)CCC2,1,-4,6,-3,1,8,/,/,/,/
S=C(Nc1ccc2nc(-c3ccccn3)c(-c3ccccn3)nc2c1)N1CCOCC1,-15,-4,40*,-3,15,60*,/,/,/,6
Cc1ccc(/C=N/n2cnc3sc(-c4ccccc4)cc3c2=O)o1,-5,0,65*,-2,-7,124*,/,/,/,-2
